Data reported in ChEMBL document CHEMBL1141286, “Benzochromenones from the marine crinoid Comantheria rotula inhibit hypoxia-inducible factor-1 (HIF-1) in cell-based reporter assays and differentially suppress the growth of certain tumor cell lines” (J Nat Prod, 2007).

Tested on: KM12
Assay: Growth inhibition of human KM12 cells
Format: functional
Conditions: read-out: Log LC50 (the source's name) (converted)

Compound	CC50
COc1cc(O)cc2cc3oc(C)cc(=O)c3c(OC)c12 [COMANTHERIN]	> 100 µM

Same assay, conditions: read-out: Log TGI (converted)

Compound	TGI
COc1cc(O)cc2cc3oc(C)cc(=O)c3c(OC)c12 [COMANTHERIN]	> 100 µM

Tested on: MDA-MB-231
Assay: Growth inhibition of human MDA-MB-231 cells
Format: functional
Conditions: not given

Compound	GI50	LC50
COc1cc(O)cc2cc3oc(C)cc(=O)c3c(OC)c12 [COMANTHERIN]	> 100 µM	> 100 µM

Same assay, conditions: read-out: Log TGI (converted)

Compound	TGI
COc1cc(O)cc2cc3oc(C)cc(=O)c3c(OC)c12 [COMANTHERIN]	> 100 µM

Tested on: HT-29
Assay: Growth inhibition of human HT29 cells
Format: functional
Conditions: not given

Compound	GI50
COc1cc(O)cc2cc3oc(C)cc(=O)c3c(OC)c12 [COMANTHERIN]	> 100 µM

Same assay, conditions: read-out: Log LC50 (the source's name) (converted)

Compound	CC50
COc1cc(O)cc2cc3oc(C)cc(=O)c3c(OC)c12 [COMANTHERIN]	> 100 µM

Same assay, conditions: read-out: Log TGI (converted)

Compound	TGI
COc1cc(O)cc2cc3oc(C)cc(=O)c3c(OC)c12 [COMANTHERIN]	> 100 µM

Tested on: NCI-H23
Assay: Growth inhibition of human NCI-H23 cells
Format: functional
Conditions: not given

Compound	GI50
COc1cc(O)cc2cc3oc(C)cc(=O)c3c(OC)c12 [COMANTHERIN]	> 100 µM

Same assay, conditions: read-out: Log LC50 (the source's name) (converted)

Compound	CC50
COc1cc(O)cc2cc3oc(C)cc(=O)c3c(OC)c12 [COMANTHERIN]	> 100 µM

Same assay, conditions: read-out: Log TGI (converted)

Compound	TGI
COc1cc(O)cc2cc3oc(C)cc(=O)c3c(OC)c12 [COMANTHERIN]	> 100 µM

Tested on: OVCAR-4
Assay: Growth inhibition of human OVACAR4 cells
Format: functional
Conditions: not given

Compound	GI50	LC50
COc1cc(O)cc2cc3oc(C)cc(=O)c3c(OC)c12 [COMANTHERIN]	> 100 µM	> 100 µM

Same assay, conditions: read-out: Log TGI (converted)

Compound	TGI
COc1cc(O)cc2cc3oc(C)cc(=O)c3c(OC)c12 [COMANTHERIN]	> 100 µM

Tested on: HCC 2998
Assay: Growth inhibition of human HCC2998 cells
Format: functional
Conditions: not given

Compound	GI50
COc1cc(O)cc2cc3oc(C)cc(=O)c3c(OC)c12 [COMANTHERIN]	> 100 µM

Same assay, conditions: read-out: Log LC50 (the source's name) (converted)

Compound	CC50
COc1cc(O)cc2cc3oc(C)cc(=O)c3c(OC)c12 [COMANTHERIN]	> 100 µM

Same assay, conditions: read-out: Log TGI (converted)

Compound	TGI
COc1cc(O)cc2cc3oc(C)cc(=O)c3c(OC)c12 [COMANTHERIN]	> 100 µM

Tested on: K562
Assay: Growth inhibition of human K562 cells
Format: functional
Conditions: not given

Compound	GI50
COc1cc(O)cc2cc3oc(C)cc(=O)c3c(OC)c12 [COMANTHERIN]	47.9 µM

Same assay, conditions: read-out: Log LC50 (the source's name) (converted)

Compound	CC50
COc1cc(O)cc2cc3oc(C)cc(=O)c3c(OC)c12 [COMANTHERIN]	> 100 µM

Same assay, conditions: read-out: Log TGI (converted)

Compound	TGI
COc1cc(O)cc2cc3oc(C)cc(=O)c3c(OC)c12 [COMANTHERIN]	> 100 µM

Tested on: U-251
Assay: Growth inhibition of human U251 cells
Format: functional
Conditions: not given

Compound	GI50	LC50
COc1cc(O)cc2cc3oc(C)cc(=O)c3c(OC)c12 [COMANTHERIN]	100 µM	> 100 µM

Same assay, conditions: read-out: Log TGI (converted)

Compound	TGI
COc1cc(O)cc2cc3oc(C)cc(=O)c3c(OC)c12 [COMANTHERIN]	> 100 µM

Tested on: HOP-62
Assay: Growth inhibition of human HOP62 cells
Format: functional
Conditions: not given

Compound	GI50
COc1cc(O)cc2cc3oc(C)cc(=O)c3c(OC)c12 [COMANTHERIN]	> 100 µM

Same assay, conditions: read-out: Log LC50 (the source's name) (converted)

Compound	CC50
COc1cc(O)cc2cc3oc(C)cc(=O)c3c(OC)c12 [COMANTHERIN]	> 100 µM

Same assay, conditions: read-out: Log TGI (converted)

Compound	TGI
COc1cc(O)cc2cc3oc(C)cc(=O)c3c(OC)c12 [COMANTHERIN]	> 100 µM

Tested on: Malme-3M
Assay: Growth inhibition of human MALME-3M cells
Format: functional
Conditions: not given

Compound	GI50
COc1cc(O)cc2cc3oc(C)cc(=O)c3c(OC)c12 [COMANTHERIN]	> 100 µM

Same assay, conditions: read-out: Log LC50 (the source's name) (converted)

Compound	CC50
COc1cc(O)cc2cc3oc(C)cc(=O)c3c(OC)c12 [COMANTHERIN]	> 100 µM

Same assay, conditions: read-out: Log TGI (converted)

Compound	TGI
COc1cc(O)cc2cc3oc(C)cc(=O)c3c(OC)c12 [COMANTHERIN]	> 100 µM

Tested on: DU-145
Assay: Growth inhibition of human DU145 cells
Format: functional
Conditions: not given

Compound	GI50
COc1cc(O)cc2cc3oc(C)cc(=O)c3c(OC)c12 [COMANTHERIN]	> 100 µM

Same assay, conditions: read-out: Log LC50 (the source's name) (converted)

Compound	CC50
COc1cc(O)cc2cc3oc(C)cc(=O)c3c(OC)c12 [COMANTHERIN]	> 100 µM

Same assay, conditions: read-out: Log TGI (converted)

Compound	TGI
COc1cc(O)cc2cc3oc(C)cc(=O)c3c(OC)c12 [COMANTHERIN]	> 100 µM

Tested on: not listed separately
Assay: Inhibition of HIF1 activation in PC3 cells by TK-luciferase assay
Format: cell-based
Conditions: Homo sapiens, PC-3
In short: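 HIF-1 reporter (pHRE-TK-Luc) assays in transfected PC-3 or T47D cells; HIF-1 induced by hypoxia or by the hypoxia mimetic 1,10-phenanthroline (10 μM); compounds at half-log concentrations; luciferase activity measured; IC50 from experiments in triplicate.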

Compound	IC50
COc1cc(O)cc2cc3oc(C)cc(=O)c3c(OC)c12 [COMANTHERIN]	10 µM

Tested on: SK-MEL-28
Assay: Growth inhibition of human SK-MEL28 cells
Format: functional
Conditions: not given

Compound	GI50
COc1cc(O)cc2cc3oc(C)cc(=O)c3c(OC)c12 [COMANTHERIN]	> 100 µM

Same assay, conditions: read-out: Log LC50 (the source's name) (converted)

Compound	CC50
COc1cc(O)cc2cc3oc(C)cc(=O)c3c(OC)c12 [COMANTHERIN]	> 100 µM

Same assay, conditions: read-out: Log TGI (converted)

Compound	TGI
COc1cc(O)cc2cc3oc(C)cc(=O)c3c(OC)c12 [COMANTHERIN]	> 100 µM
